Source: ChEMBL document CHEMBL2062426 (J Med Chem, 2012)

Columns and labels:
Neutrophil collagenase = Neutrophil collagenase (Homo sapiens, UniProt P22894); assay: Inhibition of MMP8 using (7-methoxycoumarin-4-yl)acetyl-Pro-Leu-Gly-Leu-(3-(2,4-dinitrophenyl)-L-2,3-diaminopropionyl)Ala-Arg-NH2 as substrate incubated for 30 mins prior to substrate addition measured for 10 mins by fluorometry
Summary of the method: (§1)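 Activated MMP-8 or MMP-9 (2 nM) was preincubated with inhibitor (10 pM–1 mM) in 50 mM Tris-HCl pH 7.5 with 0.2 M NaCl, 5 mM CaCl2, 20 μM ZnSO4 and 0.05% Brij 35 at 37 °C for 30 min. Fluorogenic substrate (10 μL of 50 μM into 90 μL) was then added. Rates from the first 10 min were plotted against inhibitor concentration, and values are the mean of three experiments.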

Collagenase 3 = Collagenase 3 (Homo sapiens, UniProt P45452); assay: Inhibition of MMP13 using (7-methoxycoumarin-4-yl)acetyl-Pro-Leu-Gly-Leu-(3-(2,4-dinitrophenyl)-L-2,3-diaminopropionyl)Ala-Arg-NH2 as substrate incubated for 30 mins prior to substrate addition measured for 10 mins by fluorometry
[1] = target: 72 kDa type IV collagenase (Homo sapiens, UniProt P08253); assay: Inhibition of MMP2 using (7-methoxycoumarin-4-yl)acetyl-Pro-Leu-Gly-Leu-(3-(2,4-dinitrophenyl)-L-2,3-diaminopropionyl)Ala-Arg-NH2 as substrate incubated for 30 mins prior to substrate addition measured for 10 mins by fluorometry
Sequence of 72 kDa type IV collagenase (P08253 whole entry): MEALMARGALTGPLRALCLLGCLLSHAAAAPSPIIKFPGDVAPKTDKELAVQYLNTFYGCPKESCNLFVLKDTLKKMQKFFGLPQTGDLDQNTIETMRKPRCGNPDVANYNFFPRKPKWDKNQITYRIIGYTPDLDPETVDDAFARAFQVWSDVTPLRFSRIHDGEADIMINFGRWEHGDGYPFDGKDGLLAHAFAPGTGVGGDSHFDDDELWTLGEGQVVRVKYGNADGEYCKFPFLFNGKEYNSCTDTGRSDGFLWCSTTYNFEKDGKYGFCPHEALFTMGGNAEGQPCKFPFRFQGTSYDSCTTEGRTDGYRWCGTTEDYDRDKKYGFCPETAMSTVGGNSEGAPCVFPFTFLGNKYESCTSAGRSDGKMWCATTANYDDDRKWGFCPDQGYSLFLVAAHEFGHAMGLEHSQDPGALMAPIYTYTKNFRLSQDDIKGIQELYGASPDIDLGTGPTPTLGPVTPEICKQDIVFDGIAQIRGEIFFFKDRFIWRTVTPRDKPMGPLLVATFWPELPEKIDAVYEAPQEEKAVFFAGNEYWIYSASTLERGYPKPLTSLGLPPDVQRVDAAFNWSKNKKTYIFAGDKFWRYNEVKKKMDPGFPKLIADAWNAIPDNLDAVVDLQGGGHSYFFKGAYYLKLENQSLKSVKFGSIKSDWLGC

[2] = target: Matrix metalloproteinase-9 (Homo sapiens, UniProt P14780); assay: Inhibition of MMP9 using (7-methoxycoumarin-4-yl)acetyl-Pro-Leu-Gly-Leu-(3-(2,4-dinitrophenyl)-L-2,3-diaminopropionyl)Ala-Arg-NH2 as substrate incubated for 30 mins prior to substrate addition measured for 10 mins by fluorometry; summary of the method: as §1
Sequence of Matrix metalloproteinase-9 (P14780 whole entry): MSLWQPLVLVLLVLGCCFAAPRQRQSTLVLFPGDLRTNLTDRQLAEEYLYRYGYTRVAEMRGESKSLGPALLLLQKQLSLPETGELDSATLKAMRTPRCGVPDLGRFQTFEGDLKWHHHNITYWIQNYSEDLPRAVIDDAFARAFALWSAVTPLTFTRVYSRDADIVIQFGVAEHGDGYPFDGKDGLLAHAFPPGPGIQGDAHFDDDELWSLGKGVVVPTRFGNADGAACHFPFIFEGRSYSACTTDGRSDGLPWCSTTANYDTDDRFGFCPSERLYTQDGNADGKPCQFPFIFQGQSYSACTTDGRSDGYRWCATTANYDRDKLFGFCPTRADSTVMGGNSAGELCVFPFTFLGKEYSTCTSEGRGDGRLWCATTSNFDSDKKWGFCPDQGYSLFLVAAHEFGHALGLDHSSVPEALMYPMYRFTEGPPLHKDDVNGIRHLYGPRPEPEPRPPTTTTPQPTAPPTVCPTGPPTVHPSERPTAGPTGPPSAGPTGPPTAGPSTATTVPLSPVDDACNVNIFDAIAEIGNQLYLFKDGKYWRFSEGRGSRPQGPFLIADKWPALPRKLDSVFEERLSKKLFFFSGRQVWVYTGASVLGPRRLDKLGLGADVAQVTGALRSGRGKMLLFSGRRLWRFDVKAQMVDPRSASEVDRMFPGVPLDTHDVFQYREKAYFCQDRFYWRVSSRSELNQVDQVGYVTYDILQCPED

Sequence of Neutrophil collagenase (P22894 whole entry): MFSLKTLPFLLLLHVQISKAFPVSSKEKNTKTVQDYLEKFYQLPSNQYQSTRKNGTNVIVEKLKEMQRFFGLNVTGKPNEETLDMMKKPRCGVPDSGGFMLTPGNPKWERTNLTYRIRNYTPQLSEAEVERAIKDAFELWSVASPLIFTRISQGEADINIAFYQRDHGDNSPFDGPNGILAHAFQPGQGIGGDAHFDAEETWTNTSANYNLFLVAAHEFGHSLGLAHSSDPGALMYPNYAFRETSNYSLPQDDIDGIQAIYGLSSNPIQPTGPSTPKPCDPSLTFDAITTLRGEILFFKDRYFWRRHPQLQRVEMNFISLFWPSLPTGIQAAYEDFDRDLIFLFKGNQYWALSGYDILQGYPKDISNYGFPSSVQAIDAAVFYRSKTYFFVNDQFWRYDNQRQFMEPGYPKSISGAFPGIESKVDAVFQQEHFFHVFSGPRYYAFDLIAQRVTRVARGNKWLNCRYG

| SMILES | IC50 (Neutrophil collagenase) | IC50 (Collagenase 3) | IC50 [1] | IC50 [2] |
| --- | --- | --- | --- | --- |
| COc1ccc(S(=O)(=O)N(Cc2ccc(OCCOCCOCCOCCOCc3cn(CCOCCOCCOCCF)nn3)cc2)[C@@H](C(=O)NO)C(C)C)cc1 | 5 nM | 4 nM | 4 nM | 5 nM |
| COc1ccc(S(=O)(=O)N(Cc2ccc(OCCOCCOCCOCCOCc3cn(CCF)nn3)cc2)[C@@H](C(=O)NO)C(C)C)cc1 | 0.2 nM | 6 nM | 2 nM | 0.6 nM |
| C#CCOCCOCCOCCOCCOc1ccc(CN([C@@H](C(=O)NO)C(C)C)S(=O)(=O)c2ccc(OC)cc2)cc1 | 0.11 nM | 0.09 nM | 0.35 nM | 0.37 nM |
| COc1ccc(S(=O)(=O)N(Cc2ccc(OCCOCCOCCOCCOCc3cn([C@@H]4O[C@H](CO)[C@@H](O)[C@H](O)[C@H]4F)nn3)cc2)[C@@H](C(=O)NO)C(C)C)cc1 | 58 nM | 18 nM | 30 nM | 43 nM |
| COc1ccc(S(=O)(=O)N(Cc2ccc(OCCOCCOCCOCCn3cc(COCCOCCOCCOCCOCCF)nn3)cc2)[C@@H](C(=O)NO)C(C)C)cc1 | 3 nM | 1 nM | 4 nM | 3 nM |
| C#CCN([C@@H](C(=O)NO)C(C)C)S(=O)(=O)c1ccc(OC)cc1 | 14 nM | 10 nM | 5 nM | 2 nM |
| COc1ccc(S(=O)(=O)N(Cc2cn(CCOS(=O)(=O)c3ccc(C)cc3)nn2)[C@@H](C(=O)NO)C(C)C)cc1 | 8 nM | 5 nM | 107 nM | 7 nM |
| COc1ccc(S(=O)(=O)N(Cc2cn(CCF)nn2)[C@@H](C(=O)NO)C(C)C)cc1 | 0.02 nM | 0.006 nM | 0.13 nM | 0.03 nM |
